Experimental data: publication PMC10630944 (Molecular Pharmaceutics, 2023)

Key:
[1] = In vitro stability in mouse serum; format: in vitro ADME; conditions: room temperature, 24 h of incubation, iTLC, average of three independent samples
[2] = system: SCLC tumors (H446); assay: Therapeutic efficacy against SCLC; format: in vivo, BALB/c nude mice; conditions: for tumor growth compared with the PBS control group: n = 6–10
How it was run: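 Xenografts were s.c. H446 (1 × 10^7 cells) in male BALB/c nude mice, randomized 2 weeks post-inoculation. Tumor size and weight were tracked for 30 days (n = 6–10), and tumor volumes were analysed by one-way ANOVA. At day 30, formalin-fixed tumors had H&E and γH2AX immunofluorescence.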

[3] = Adverse effects in SCLC tumor-bearing mice; format: in vivo, BALB/c nude mice
How it was run: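 H446 cells (1 × 10^7 in 0.2 mL PBS) were implanted s.c. in the left shoulder of male BALB/c nude mice aged 4–5 weeks (20 ± 1 g). Mice were randomized at 2 weeks and given i.v. tail-vein PBS, unlabeled peptide 5 mg/kg, or test compound (370 kBq, 1110 kBq, or 370 kBq on days 0, 3 and 7). Body weight was followed for 30 days. Blood counts were taken on days 14 and 28 (n = 4). ALT, AST, BUN and Cr were measured on day 28. Liver, spleen, kidney, stomach and lung were H&E-stained at day 30.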

[4] = system: A549 cells; assay: In vitro cytotoxicity; format: cell-based, human; conditions: 24 h exposure, low-level SSTR2 A549 cells
[5] = Biodistribution in SCLC tumor-bearing BALB/c nude mice; format: in vivo
How it was run: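 H446 cells (1 × 10^7 in 0.2 mL PBS) implanted subcutaneously in left shoulder of male nude mice, 4–5 weeks, 20 ± 1 g. 211At-labelled test compound or free 211At (1110 kBq each) given in parallel via tail vein, n = 4 per group. Killed at 1, 3, 6, 12, 24 h. Tumor, main tissues and whole blood weighed and gamma-counted. Values as %ID/g (thyroid %ID/organ), mean ± s.d.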

[6] = system: SCLC tumors (H446); assay: MHC-I and calreticulin expression in SCLC tumors; format: in vivo, BALB/c nude mice; conditions: 1110 kBq administration group, day 1, 4, and 8
How it was run: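 In nude mice bearing s.c. H446 tumors, test compound was given i.v. as 1110 kBq once or 370 kBq on days 0, 3 and 7, with PBS controls. Tumors were examined on days 1, 4 and 8 after treatment. MHC-I and calreticulin were stained by immunohistochemistry per manufacturer's instructions, and expression was quantified. Three independent experiments were run in triplicate, reported as mean ± s.d.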

[7] = system: A549 cells; assay: DNA damage, γH2AX imaging and Western blot, A549 cells; format: cell-based, human
How it was run: (§1)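 Cells (5 × 10^4/well) were exposed for 2 h to PBS, unlabeled peptide, free 211At or test compound (1.85, 3.7, 18.5, 37 kBq), then recovered 24 h in fresh medium. For imaging, cells were fixed, permeabilized and stained with mouse anti-γH2AX (1:800). For blotting, RIPA lysates (BCA-normalized) were run on 10% SDS-PAGE and transferred to PVDF. Blocking was 5% milk for 1 h, anti-γH2AX was applied at 4 °C for 12 h, with ECL detection and GAPDH as loading control.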

[8] = system: H446 cells; assay: Cellular uptake / binding ratio, H446 cells; format: cell-based, human
How it was run: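 Cells were grown in RPMI-1640 with 10% FCS at 37 °C and 5% CO2. Suspensions of 5 × 10^6 cells in PBS, in low-bind tubes, got 3.7 kBq and were agitated at 37 °C for 1, 3 or 6 h. Cells were then pelleted and rinsed twice with ice-cold PBS, and pellets and pooled supernatant/washes were gamma-counted. Parallel tubes held unlabeled peptide as blocker for nonspecific binding. Three independent experiments were run in triplicate.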

[9] = system: H446 cells; assay: DNA damage, γH2AX imaging and Western blot, H446 cells; format: cell-based, human
How it was run: as §1

[10] = groups A, D (1110 kBq) and E (3 × 370 kBq), day 30
[11] = groups D (1110 kBq) and E (3 × 370 kBq), day 30

In the case of “N-succinimidyl-3-[^211At]astatobenzoate-Oct [[^211At]SAB-Oct]”, the “radiochemical purity (RCP) after incubation in mouse serum” value [1] is reported as 93%, the “tumor cell necrosis in H&E assay” value ([2]; 1110 kBq, day 30, compared with PBS and unlabeled octreotide groups) is reported as “highest cell necrosis” and the “clusters of γH2AX foci in dissected tumors” value ([2]; 1110 kBq, day 30 after injection) is reported as “still visible”. The “tumor growth compared with the PBS control group” value ([2]; group C, single i.v. injection 370 kBq, monitored 30 days) was “significantly inhibited”, the “tumor growth compared with the PBS control group” value ([2]; group D, single i.v. injection 1110 kBq, monitored 30 days) was “significantly inhibited” and the “tumor growth compared with the PBS control group” value ([2]; group E, 3 times 370 kBq on days 0, 3, and 7, monitored 30 days) was “significantly inhibited”. The “liver or kidney biochemical function” value ([3]; 1110 kBq) was “did not significantly alter”, the “leukocytopenia or weight loss” value ([3]; 1110 kBq doses) was “not observed” and the leukocytopenia ([3]; 1110 kBq group, day 28) was “No leukocytopenia”. The Bun values ([3]; 1110 kBq, day 28, P > 0.05) was “trend of decreased Bun values”, the “blood cells (leukocyte, lymphocyte, thrombocyte, erythrocyte counts, hematocrit, hemoglobin)” value ([3]; day 14 and day 28 postinjection, 1110 kBq or multiple dosing, n = 4) was “no significant change” and the “difference in ALT and AST concentrations between each group” value ([3]; day 28, P > 0.05, groups A–E) was “not significant”. The “difference in Bun and Cr concentrations between treatments” value ([3]; day 28, P > 0.05, groups A–E) was “not significant”, the “liver H&E” value [3, 10] was “No obvious morphological difference” and the “lung H&E” value [3, 10] was “no obvious abnormalities”. The “kidney H&E” value [3, 11] was “brush border of a few renal tubular epithelial cells was slightly exfoliated”, the “stomach H&E” value [3, 11] was “mild exfoliation of extensive mucosal epithelium” and the “in vitro cytotoxicity to A549 cells” value [4] was “specifically killed SSTR2-positive SCLC cells but not low-level SSTR2 A549 cells”. For the same substance, the “uptake in the lung and intestines” value ([5]; 1110 kBq i.v.) was “physiologically high uptake”, the “radioactivity uptake in the thyroid” value ([5]; 1110 kBq i.v., 1 to 24 h) was “low radioactivity uptake” and the “stomach uptake at 1 h postinjection” value ([5]; 1110 kBq i.v., 1 h, n = 4, mean ± s.d., gamma counter) was 17.99 ± 19.65 % ID/g. For the same substance, the maximum tumor uptake ([5]; 1110 kBq i.v., 3 h postinjection, n = 4, mean ± s.d.) was 11.46 ± 4.35 % ID/g, the “radioactivity in all tissues after 24 h” value ([5]; 1110 kBq i.v., 24 h) was “Low levels of radioactivity” and the “stomach uptake at 24 h” value ([5]; 1110 kBq i.v., 24 h, n = 4, mean ± s.d.) was 2.87 ± 0.86 % ID/g. The deastatination in vivo ([5]; observed in the spleen, lung, and stomach) was “slight deastatination”, the “expression of MHC-I and calreticulin in tumor over time” value [6] was “first increasing and then decreasing” and the “γH2AX protein expression, Western blot, A549 cells” value ([7]; 1.85, 3.7, 18.5, or 37 kBq) was “slightly expressed only when the dose reached 18.5 or 37 kBq”. For the same substance, the “level of γH2AX in A549 cells compared to PBS” value ([7]; 37 kBq, ***P < 0.001, still much lower than in H446) was “slightly higher”, the “binding ratio to H446 cells in comparison to A549 cells” value ([8]; 5 × 10^6 cells in PBS, 3.7 kBq, 37 °C, 1, 3 and 6 h, gamma counter, triplicate) was “significantly higher” and the “binding ratio to H446 cells with Oct block” value ([8]; 100-fold excesses of unlabeled Oct as blocking agent) was “markedly decreased”. The “γH2AX protein, Western blot, H446 cells” value ([9]; 1.85, 3.7, 18.5, or 37 kBq) was “visually increased” and the “level of γH2AX in H446 cells compared to PBS” value ([9]; 18.5 and 37 kBq, ****P < 0.001) was “distinct dose-dependent increase”.
